Compound activity: PubChem, The Scripps Research Institute Molecular Screening Center
CHO parental Ca: counter-screen for OX1R antagonists: effect in parental CHO cells; parental CHO-K1, ATP-induced calcium, Fluo-8 fluorescence; inhibition, % at 5.6 µM; hit rate 0.63% among 330,000; AID 463079;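 active = inhibition above that plate's mean sample inhibition plus 3 SD, cut at about 26% in these data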;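 also: 0% = ATP-challenged DMSO wells and 100% = DMSO wells without ATP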
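Test system: untransfected parental CHO cell line; also added: ATP stimulus; dosing: 5.6 µM, single dose; signal: calcium-sensitive Fluo-8 fluorescence; measure: percent inhibition of ATP-evoked calcium rise, normalized to controls; benchmarks: low control ATP plus DMSO, high control DMSO only; replication: one well per compound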
OX1R antag-1: antagonists of human orexin 1 receptor; O43613; CHO/OX1R cells, Fluo-8 calcium fluorescence, orexin A; inhibition, % at 5 µM; hit rate 0.43% among 330,000;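 active = inhibition above its plate's threshold, mean inhibition of all tested compounds on the plate plus 3 SD, cut at about 37% in these data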;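 also: 0% = orexin A challenge wells and 100% = SB-334867-A antagonist wells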
Target sequence (O43613 whole entry, looked up): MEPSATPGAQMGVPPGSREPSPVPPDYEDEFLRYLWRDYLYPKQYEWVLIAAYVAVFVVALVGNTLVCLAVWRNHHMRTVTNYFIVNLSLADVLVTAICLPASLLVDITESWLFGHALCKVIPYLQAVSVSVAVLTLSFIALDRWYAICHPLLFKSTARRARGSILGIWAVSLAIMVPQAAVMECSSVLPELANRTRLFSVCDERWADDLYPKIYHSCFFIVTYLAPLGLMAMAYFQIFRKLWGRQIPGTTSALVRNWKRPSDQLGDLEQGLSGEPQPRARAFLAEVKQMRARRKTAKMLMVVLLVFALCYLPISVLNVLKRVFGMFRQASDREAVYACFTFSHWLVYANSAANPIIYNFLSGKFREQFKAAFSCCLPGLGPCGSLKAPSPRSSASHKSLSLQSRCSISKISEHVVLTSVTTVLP
OX1R antag-2: OX1R (human) antagonism | inhibition, % at 6.6 µM | hit rate 1.8% among 330,000 | O43613 | OX1R-expressing cells, FRET antagonist read-out; in the data active = inhibition mostly above about 38%, no sharp cut-off; inactive = mostly below about 40%;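 also: 0% = agonist challenge alone and 100% = reference antagonist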
TAAR1 ag: agonists of human TAAR1; CHO RD-HGA16 TAAR1, Fluo-8 calcium fluorescence; vehicle wells 0%, saturating PEA agonist 100%; activation, % at 3 µM; hit rate 0.99% among 360,000; AID 624467;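 active = activation above the mean activation of all test compounds in the run plus 3 SD, cut at about 38% in these data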
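Signal – calcium-sensitive Fluo-8 signal, excitation 470-495, emission 515-575 nm · System – RD-HGA16 (CHO) cells co-expressing Gα16 and hTAAR1 · Incubation – 17-24 h seeding, 75 min 37 °C dye, 30 min RT · Compound dosing – 3 µM single concentration · Repeats – no replicates (n 1)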
TAAR1 antagonist: antagonists of human TAAR1 | AID 624466 | CHO RD-HGA16 TAAR1, Fluo-8 calcium fluorescence, antagonist | hit rate 1.5% among 360,000 | Q96RJ0 | inhibition, % at 3 µM;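 active = inhibition above a per-plate cutoff, the mean inhibition of test compounds on that plate plus 3 SD, cut at about 49% in these data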;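 also: 0% = DMSO plus EC80 beta-PEA response and 100% = DMSO alone without agonist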
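Test system – hTAAR1-expressing CHO RD-HGA16 cells, Gα16-coupled · Reagent – β-PEA at EC80 concentration, post-compound challenge · Compound dosing – 3 µM, single point · Timing – 140 s kinetic read after compound, 140 s after agonist · Detection – Fluo-8 intracellular calcium dye fluorescence, real-time kinetic reads · Control set – DMSO and EC80 PEA controls · Repeats – n of 1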
GPR7 antagonist: antagonists of human GPR7 (neuropeptides B/W receptor 1); GPR7-expressing cells, fluorescence antagonist assay; hit rate 1.1% among 290,000; inhibition, % at 4.4 µM; P48145; AID 1861; in the data active = inhibition above about 16%, passing the limit was not always enough;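 also: cells stimulated with the agonist NPW; 0% = agonist with vehicle and 100% = vehicle without agonist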
* hit, by the source's call; · = no result shown. In the library only some 4.5% were active in any assay of this set; here they are far more common.

SMILES	CHO parental Ca	OX1R antag-1	OX1R antag-2	TAAR1 ag	TAAR1 antagonist	GPR7 antagonist
COc1ccc(NC(=O)COC(=O)CCNC(=O)c2ccco2)cc1Cl	-5	-7	3	43*	12	·
O=[N+]([O-])c1ccc(-c2nnc(-c3ccccc3)c(NCCCO)n2)cc1	1	-3	38*	0	-13	-11
O=C(CSc1nc2ncccc2[nH]1)Nc1ccc2c(c1)OCO2	-10	-14	4	2	-24	6
Cn1c(=O)c2c(n(C)c1=O)n(C)c(=O)n2C	·	·	·	1	-14	·
Cc1ccc2nc(CSc3nnc4ccccn34)cc(=O)n2c1	-10	-13	25	2	13	17*
Nc1ccc2oc(-c3cc(Br)ccc3Cl)nc2c1	-16	-5	47*	·	·	-16
O=[N+]([O-])c1ccc(N2CCN(c3cccc(Cl)c3)CC2)cn1	0	-14	9	6	8	21*
CCC(C)(C)NC(=O)c1ccc2c(c1)S(=O)(=O)c1ccccc1C2=O	-22	-37	61	11	17	-2
Cc1cc(C)cc(N(CC(=O)NC2CCCC2)C(=O)CCC(=O)Nc2nc(C)cs2)c1	-19	-11	23	43*	-7	8
COCCN1C[C@@H](CO)O[C@@H](n2cnc3c(NCc4ccco4)ncnc32)C1	·	·	·	0	7	·
CCc1nnc(NS(=O)(=O)c2ccc(NC(=S)NC(=O)/C=C/c3ccc(C(C)C)cc3)cc2)s1	44*	36	20	·	·	-16
Cc1ccc2nc(-c3ccccc3)cc(C(=O)NNC(=O)c3csc(N4CCOCC4)n3)c2c1	-14	-25	8	17	57*	·
COc1ccc(-c2cscc2N)cc1	·	·	·	0	-12	·
CCOC(=O)C1CCCN(S(=O)(=O)c2cccc3nsnc23)C1 (stereo unspecified)	-16	-13	27	-2	1	-9
COc1ccc(-c2cc(C(=O)OCC(=O)N(C)C)c3ccccc3n2)cc1	-9	-30	43	9	20	18*
O=C(NC1CCCCC1)C(c1ccccc1)N(Cc1ccco1)C(=O)c1csnn1 (stereo unspecified)	-5	-48	46	-1	-4	13
Cc1nnc(NC(=O)C2CCCN2S(=O)(=O)c2ccc(Cl)cc2)s1 (stereo unspecified)	-5	-20	18	5	-3	-13
CCCNc1nc(Cl)nc(NCc2cccnc2)n1	-2	-12	4	1	-9	-1
C=CC[C@H](CC(=O)NCCO)C(=O)NC[C@@H](OC(=O)[C@@H](CC=C)Cc1ccc(F)cc1)c1ccccc1	-21	-14	9	10	25	·
CCCN1C(=O)c2n[nH]c(C)c2C1c1ccc(Br)cc1 (stereo unspecified)	·	·	·	-1	6	·
Cc1cc(C)c(C)c(C(=O)CSc2nnc(-c3ccc4[nH]c(C)c(C)c4c3)o2)c1C	-5	-23	13	6	69*	-8
CNC(=O)OCc1cocc1COC(=O)NC	·	·	·	1	-16	·
Cc1ccc(S(=O)(=O)N2CCCc3ccccc32)cc1C	30*	-16	5	3	23	-9
CC(=O)Nc1cc2c(c(Cl)c1Cl)-c1ccccc1C2=O	·	·	·	0	-2	·
O=C(NCCN1CCOCC1)c1ccc(NS(=O)(=O)c2cccc([N+](=O)[O-])c2)cc1	-9	-8	52*	0	5	·
Cc1nc(/C=C/c2ccccc2)[nH]c(=O)c1-c1ccccc1	4	-3	4	0	-19	0
COc1cccc(C(=O)N[C@@H](C)C(=O)N2CCC3(CC2)NCCc2[nH]cnc23)c1	-9	1	7	2	-6	-13
COc1ccc(-c2ccc3c(n2)CCCN3Cc2ccccc2C(F)(F)F)cc1	·	·	·	-1	-26	·
